Assay outcomes from PubChem.
The list is not random: actives were taken first. Their share in the collection is about 2.2%.
M5 PAM: potentiates acetylcholine response at human M5 receptor. activation, % at 3 µM. CHO-K1 hM5, Fluo-8 calcium, ACh EC20 PAM; 0% = ACh EC20, 100% = ACh EC100. P08912. hit rate 0.3% among 360,000;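 active = activation above the run cutoff, the mean activation of all test compounds plus 3 SD, cut at about 18% in these data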
Target sequence (P08912 whole entry, looked up): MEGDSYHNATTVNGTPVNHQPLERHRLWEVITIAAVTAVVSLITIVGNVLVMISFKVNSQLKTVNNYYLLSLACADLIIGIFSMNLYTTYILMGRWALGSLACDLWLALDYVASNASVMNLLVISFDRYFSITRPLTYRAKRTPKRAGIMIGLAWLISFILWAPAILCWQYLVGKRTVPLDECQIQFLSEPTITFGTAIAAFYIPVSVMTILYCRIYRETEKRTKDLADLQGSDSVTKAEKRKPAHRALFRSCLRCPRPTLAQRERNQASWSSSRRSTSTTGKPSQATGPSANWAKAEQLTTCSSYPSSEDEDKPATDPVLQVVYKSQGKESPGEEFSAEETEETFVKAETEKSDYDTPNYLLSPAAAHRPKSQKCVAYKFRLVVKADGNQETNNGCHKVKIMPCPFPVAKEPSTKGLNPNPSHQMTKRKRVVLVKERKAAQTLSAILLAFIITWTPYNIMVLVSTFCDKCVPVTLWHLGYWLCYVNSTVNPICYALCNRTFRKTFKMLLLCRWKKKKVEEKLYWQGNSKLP
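Test system: CHO-K1 hM5 cells / Doses: single-point, 3 µM nominal / Times: Post-acetylcholine fluorescence recording 140 s / Technique: Fluo-8 calcium fluorescence / Measure: Max/basal fluorescence ratio as % of EC20–EC100 ACh window / Benchmarks: low control EC20 acetylcholine (0%), high control EC100 acetylcholine (100%) / Replicates: one well per compound, no replicates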
M5 ag: CHRM5 agonism in calcium assay; activation, % at 3 µM; hit rate 0.19% among 360,000; CHO-K1 hM5 cells, Fluo-8 calcium fluorescence; 0% DMSO wells, 100% maximal acetylcholine response;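 active = activation above the run's mean over test compounds plus 3 SD, cut at about 23% in these data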;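 also: signal is peak over basal fluorescence ratio across the kinetic read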
CHRM1 antagonist: human CHRM1 antagonism; CHO-K1 hM1, Fluo-8 calcium fluorescence, ACh EC80 antagonist; inhibition, % at 3 µM; hit rate 1.3% among 360,000; AID 588852;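 active = percent inhibition above its own plate's cutoff, namely the mean of that plate's compound wells plus 3 SD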;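 also: peak over basal fluorescence ratio during 140 s after agonist addition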
CHRM5 antagonist: antagonists of human muscarinic M5 receptor (CHRM5). CHO-hM5 cells, Fluo-8 calcium fluorescence, ACh EC80. inhibition, % at 3 µM. hit rate 0.59% among 360,000. AID 624040;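 active = inhibition above a per-plate cutoff, the mean of that plate's test compounds plus 3 SD, cut at about 27% in these data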
CHRM1 PAM: potentiates human M1 receptor response to acetylcholine. activation, % at 3 µM. CHO-K1 hM1, Fluo-8 calcium fluorescence, ACh EC20; 0% = ACh EC20, 100% = maximal ACh. P11229. hit rate 0.088% among 360,000; in the data active = activation above about 19%, passing the limit was not always enough
CHRM1 agonist: activates human CHRM1 receptor | activation, % at 3 µM | AID 588814 | hit rate 0.33% among 360,000 | CHO-K1 hM1, Fluo-8 calcium fluorescence, agonist mode; 0% DMSO, 100% acetylcholine EC100;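 active = activation above the run's mean compound activation plus 3 SD, cut at about 16% in these data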;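 also: peak over basal fluorescence ratio within a 140 s kinetic read after compound addition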
Hits are given with their value; n = inactive; x = not tested or not shown.

SMILES	M5 PAM	M5 ag	CHRM1 antagonist	CHRM5 antagonist	CHRM1 PAM	CHRM1 agonist
Cc1ccc(C)c(NS(=O)(=O)c2cc3c4c(c2)CC(=O)N4CCC3)c1	n	n	n	n	n	n
CCCCN(C)C(=O)c1ccc2c(c1)N(CC)C(=O)c1ccccc1S2=O (stereo unspecified)	n	n	n	n	n	n
CCOC(=O)Nc1ccc2c(c1)N(C(=O)CCN(CC)CC)c1ccccc1S2=O (stereo unspecified)	n	n	59	n	n	n
Cc1ncc(C[n+]2csc(C)c2C)c(N)n1	21.9	n	n	n	n	n
COc1ccc(CCNC(=O)c2cc(-c3ccncc3)nc3c(Cl)cccc23)cc1OC	n	n	38	n	n	n
CC(=O)N1CCN(C(=O)c2ccc(Cl)c(S(=O)(=O)N3CCc4ccccc43)c2)CC1	n	n	n	n	n	n
S=C(Nc1ccc(Oc2ccccc2)cc1)NC1CCCCCC1	n	n	29	n	n	n
O/N=C/c1cccc[n+]1CCCCCC[n+]1ccccc1/C=N/O	n	n	45.2	n	n	n
O=C(CN1CCN(Cc2ccccc2)CC1)N/N=C/c1cccnc1	n	n	n	n	n	n
COc1ccccc1C(=O)NCC(=O)N/N=C/c1cccc(Cl)c1	n	n	n	n	n	n
CC1(C(=O)NS(=O)(=O)Cc2cccc(Cl)c2)CCN1C(=O)c1ccc(C2CCCCC2)cc1 (stereo unspecified)	n	n	n	n	n	n
Cc1cccc(C)c1NC(=O)CN(Cc1ccccc1)Cc1ccccc1	n	n	n	n	n	18
CCc1ccc(C(=O)Nc2ccc3nc(C)ccc3c2)cc1	n	n	n	n	n	n
CCCCN1C2=NC(c3ccccc3)CN2c2ccccc21 (stereo unspecified)	n	n	39.5	n	n	n
Brc1ccc(CN2CCCCCC2)cc1	n	n	n	n	n	n
Cc1ccc(C(=O)CCC(=O)Nc2ncccc2O)cc1	n	n	n	n	n	n
COc1ccc(NC(=S)NC(NC(=O)c2cccc(Cl)c2)C(Cl)(Cl)Cl)c([N+](=O)[O-])c1 (stereo unspecified)	n	n	n	39	n	n
COc1cc(C(=O)NC2CC(C)(C)CC(C)(C)C2)ccc1OC1CCN(C(C)=O)CC1	n	n	n	n	n	n
COc1ccc(C(NC=O)c2cc(OC)c(OC)cc2Br)cc1OC (stereo unspecified)	n	n	n	n	n	n
COc1cc(OC)cc(C(=O)NC(=S)NNC(=O)[C@H]2C[C@@H]2c2ccccc2)c1	n	n	n	n	n	43
CCN(CC)CCNC(=O)c1ccc(NC(=O)c2ccc(Cl)c(S(=O)(=O)N3CCCCCC3)c2)cc1	n	n	99.5	79.2	n	n
COc1ccc(C(=O)Nc2cccc(/C(C)=N\NC(=O)c3ccoc3C)c2)cc1OC	n	n	n	n	n	n
N#C/C(=C\c1ccccn1)c1nc2ccccc2s1	n	44	n	n	n	28
C[N+]1(CCCCCCC(=O)/C=N/O)CCCCCC1	n	n	n	n	n	n
CC1(c2ccc(OC(F)F)cc2)NC(=O)N(CC(=O)c2ccc3c(c2)OCO3)C1=O (stereo unspecified)	n	42	n	n	n	43
SMILES	M5 PAM	M5 ag	CHRM1 antagonist	CHRM5 antagonist	CHRM1 PAM	CHRM1 agonist
COC(=O)C1=C(C)NC(C)=C(C(=O)OC)C1c1ccc(NC(C)=O)cc1	n	43.9	n	n	n	32.2
CCOC(=O)C1(CCCc2ccccc2)CCN(C(=O)CSC)CC1	n	n	n	n	n	n
Cc1ccc(-n2nnc(-c3nccn3C)n2)cc1	n	n	n	n	n	n
COc1ccc(C2CC(c3ccc(Cl)cc3)=NN2C(C)=O)cc1 (stereo unspecified)	43	n	n	31	n	n
CCN1CCN(CCNC(=O)c2ccc(/C=C3/Sc4ccccc4N(Cc4ccccc4C)C3=O)cc2)CC1	n	n	n	n	n	n
Cc1ccc2c(c1)C1CC(C)(O2)N(c2cccc(C(=O)NC3CCN(Cc4ccccc4)CC3)c2)C(=O)N1 (stereo unspecified)	n	n	n	n	n	n
CCN1/C(=c2/s/c(=C3/C(=O)N(c4ccccc4)N=C3C)n(CC)c2=O)C=Cc2ccccc21	n	n	n	n	n	n
O=C(OCCCN1CCCC1)C1(c2ccccc2)CCCC1	n	n	96	39	n	n
CCOc1ccccc1N1CCN(C(=O)NCc2ccc(Cl)cc2)CC1	n	n	n	n	n	n
Cc1nn(Cc2ccccc2)c(Cl)c1/C=C/C(=O)OC(C)C(=O)N1CCCC1 (stereo unspecified)	n	n	37	n	n	n
Cc1cc(Br)ccc1S(=O)(=O)n1ccnc1C	n	n	n	n	n	n
O=C(NCC(c1ccco1)N1CCCC1)c1ccccc1Sc1ccc(C(F)(F)F)cc1[N+](=O)[O-] (stereo unspecified)	n	n	95	n	n	n
CCn1cc([N+](=O)[O-])c(C(=O)N2N=C(c3cccc4ccccc34)CC2c2ccccc2O)n1 (stereo unspecified)	29	n	n	n	n	n
CCCCNc1nc(NCc2ccccc2)nc2ccccc12	n	80.1	x	82.2	x	x
O=[N+]([O-])c1ccccc1/C=N/NC1=NCCN1	19	n	n	n	n	n
N#CC(=C(c1ccccc1)c1ccccc1)c1ccccc1	n	n	n	n	n	n
COC(=O)CCC(=O)NC(=S)Nc1cc(Cl)ccc1Cl	n	n	n	n	n	n
Cn1nccc1C(=O)NC1CCCc2c1cnn2-c1ccc(C(C)(C)C)cc1 (stereo unspecified)	n	n	33.7	n	n	n
O=C(COC(=O)c1c(F)cccc1Cl)NCC1CCCCC1	n	n	n	n	n	n
CCn1nccc1C(=O)NC1=C(C#N)CCC1	n	n	n	n	n	n
CCOc1ccc(/C=C/C(=O)Nc2ccc(C(N)=O)cc2)cc1OC	n	n	n	n	n	n
Cc1occc1C(=O)N/N=C/C=C/c1ccc(N(C)C)cc1	n	n	n	n	n	n
Cc1cc(=O)[nH]c(SCC(=O)N2CCCCC2)n1	n	n	n	n	n	n
